The campaign covered roughly 2,400 compounds. About 2,000 (83%) were called active.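 How the source made its calls: active means activation above a cutoff set at the run's mean compound activation plus 3 SD (cut at about 39% in these data); inactive means the rest.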 The set was probably picked from earlier hits. The list is a sample of the results.
molecular target: Trace amine-associated receptor 1 (Homo sapiens) (UniProt Q96RJ0); experiment: activators of TAAR1 calcium signal, triplicate retest – Fluo-8 calcium fluorescence, CHO RD-HGA16 cells, confirmation (AID 651783); settings: CHO RD-HGA16 TAAR1, Fluo-8 calcium fluorescence; at 3 µM; active compounds read high;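 further: promiscuous G-alpha-16 overexpression reroutes TAAR1 signalling from cAMP to calcium; peak fluorescence divided by basal pre-compound fluorescence per well; 0% = DMSO wells and 100% = phenethylamine at EC100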
Method in brief: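 material = RD-HGA16 CHO cells co-expressing hTAAR1 and promiscuous Gα16 | dosing = 3 µM single dose | incubation = Fluo-8 dye loading 75 min 37 °C, then 30 min room temperature | measured by = kinetic Fluo-8 calcium fluorescence over 140 s after basal | read-out = % activation from max-to-basal fluorescence ratio, DMSO-to-PEA scaled | repeats = triplicate wells per compound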

Chain of Trace amine-associated receptor 1 (Homo sapiens) (Q96RJ0 whole entry, looked up): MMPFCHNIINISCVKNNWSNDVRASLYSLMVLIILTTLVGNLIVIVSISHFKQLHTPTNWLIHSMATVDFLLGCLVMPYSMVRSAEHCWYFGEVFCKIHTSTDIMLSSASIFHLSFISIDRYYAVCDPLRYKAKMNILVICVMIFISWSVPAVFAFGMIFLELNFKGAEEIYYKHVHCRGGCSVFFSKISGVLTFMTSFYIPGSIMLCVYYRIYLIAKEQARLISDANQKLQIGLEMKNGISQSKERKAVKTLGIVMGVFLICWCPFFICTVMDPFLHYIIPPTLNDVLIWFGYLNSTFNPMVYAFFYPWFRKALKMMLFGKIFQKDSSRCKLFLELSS

Q: Which activation does the source give for NCC(O)c1ccc(O)cc1 (centres undefined) here?
A: 88.3% (active)

Q: CC(Cc1ccccc1)NC=O (centres undefined) was tested. Which activation did it give?
A: 82.1% (active)

Q: With Cc1cccc(N2C(=O)NC(=O)/C(=C\c3cnn(-c4ccccc4)c3)C2=O)c1 as the compound, how does the activation read?
A: 46.7% (active)

Q: For Clc1ccc2nc3c(c(-c4ccccc4)c2c1)CNCC3, which activation is on record?
A: 71% (active)

Q: With c1ccc(CCNC2CCCCCC2)cc1 as the compound, how does the activation read?
A: 91.8% (active)

Q: For COc1ccc(Br)cc1CNCCc1cccc(Cl)c1, which activation is on record?
A: 71% (active)

Q: For CCC(=NCCc1ccccc1)c1c(O)n(C2CCCCC2)c(=O)[nH]c1=O, which activation is on record?
A: 76.4% (active)

Q: With CCCCC(=O)N/N=C/c1c(O)n(CC)c(=S)n(CC)c1=O as the compound, how does the activation read?
A: 106% (active)

Q: For O=C1NC(=O)N(Cc2ccco2)C(=O)/C1=C\c1ccc(-c2ccc(F)cc2)o1, which activation is on record?
A: 52.5% (active)

— PubChem BioAssay AID651783 (The Scripps Research Institute Molecular Screening Center, 2012)
